Experimental data gathered from unrelated publications.
Lines come from different studies, so protocols differ. ≈ marks a conversion by molar mass, not a printed value.
Organism: Pseudomonas aeruginosa

The MIC80 of `O=c1cccccc1SSc1cccccc1=O` is reported as > 71.4 µM (microbial growth, broth dilution; ATCC27853).
With `CCn1cc(C(=O)O)c(=O)c2cc(F)c(N3CCNCC3)cc21` the MBC was 2 µM (microbial killing, broth dilution; ATCC9027).
The MBC of `COc1c(C)c(OC(C)=O)c(C)c(O)c1C(=O)/C=C/c1ccccc1` is reported as > 5000 µg/mL (microbial killing, broth dilution; ATCC27853).
`CC1(C)SC2C(NC(=O)C(NC(=O)C3=C(O)C4(CC4)NC3=O)c3ccccc3)C(=O)N2C1C(=O)O` (centres unmarked) has an inhibition zone of 12 mm (microbial growth, well diffusion; PAO1; 200 µM).
`COc1c(C)c(OC(=O)c2ccccc2)c(C)c(O)c1C(=O)/C=C/c1ccccc1` gave an MBC of > 5000 µg/mL (microbial killing, broth dilution; ATCC27853).
The MIC80 of `O=C(Sc1cccccc1=O)c1ccc(C(F)(F)F)cc1` is reported as > 71.4 µM (microbial growth, broth dilution; ATCC27853).
`C[C@H]1NCc2cc(-c3ccc4c(=O)c(C(=O)O)cn(C5CC5)c4c3OC(F)F)ccc21` gave an MIC50 of 2 µg/mL (≈ 4.69 µM) (microbial growth, broth dilution; clinical isolate).
`C#CCCCCCCCCC=CCC(O)CC(O)CO` (centres unmarked) gave an IC50 of > 200 µg/mL (microbial growth, broth dilution; ATCC27853).
`COc1cc(Cc2cnc(N)nc2N)cc(OC)c1OC` has an MBC of 16 µg/mL (microbial killing, broth dilution; 48 h).
`COc1c(C)c(OC)c(C(=O)/C=C/c2ccccc2)c(OC)c1C` gave an MBC of > 5000 µg/mL (microbial killing, broth dilution; ATCC27853).
`CC1(C)S[C@@H]2[C@H](NC(=O)[C@H](N)c3ccccc3)C(=O)N2[C@H]1C(=O)O` gave an inhibition zone of 8 mm (microbial growth, well diffusion; PAO1; 200 µM).
`COc1cc(C=Cc2cc(-c3ccc(N(C)C)cc3)nc(O)n2)ccc1O` has an inhibition zone of 7 mm (microbial growth, disc diffusion; ATCC27853; 250 µg/mL).
`COc1c(C)c(OS(=O)(=O)c2ccc3ccccc3c2)c(C)c(O)c1C(=O)/C=C/c1ccccc1` gave an MBC of > 5000 µg/mL (microbial killing, broth dilution; ATCC27853).
The inhibition zone of `CC1(C)SC2C(NC(=O)C(NC(=O)C3=C(O)C4CCCN4C3=O)c3ccccc3)C(=O)N2C1C(=O)O` (centres unmarked) is reported as 12 mm (microbial growth, well diffusion; PAO1; 200 µM).
For `COc1cc(C=CC(=O)CC(c2ccc(N(C)C)cc2)n2ccnc2)ccc1O` (centres unmarked), the inhibition zone was 7.66 mm (microbial growth, disc diffusion; ATCC27853; 250 µg/mL).
With `COc1c(C)c(OC)c2c(c1C)OC(c1ccccc1)CC2=O` (centres unmarked) the MBC was > 5000 µg/mL (microbial killing, broth dilution; ATCC27853).
For `COc1cc(C=Cc2cc(-c3ccccc3)nc(O)n2)ccc1O`, the inhibition zone was 14.3 mm (microbial growth, disc diffusion; ATCC27853; 500 µg/mL).
`CCCCCCCC(=O)Oc1c(C)c(O)c(C(=O)/C=C/c2ccccc2)c(OC)c1C` has an MBC of > 5000 µg/mL (microbial killing, broth dilution; ATCC27853).
With `CC(C)c1ccc(O)c(=O)cc1` the MIC80 was > 71.4 µM (microbial growth, broth dilution; ATCC27853).
`CC1(C)S[C@@H]2[C@H](NC(=O)[C@H](N)c3ccc(O)cc3)C(=O)N2[C@H]1C(=O)O` has an inhibition zone of 13.8 mm (microbial growth, disc diffusion; ATCC27853; 500 µg/mL).
`O=C(O)c1cn(C2CC2)c2cc(N3CCNCC3)c(F)cc2c1=O` gave an inhibition zone of 16 mm (microbial growth, disc diffusion; 100 µg/mL, 24 h).
`COc1cc(C=CC(=O)CC(c2ccc([N+](=O)[O-])cc2)n2ccnc2)ccc1O` (centres unmarked) gave an inhibition zone of 7.67 mm (microbial growth, disc diffusion; ATCC27853; 500 µg/mL).
`CN1CC(O)=C(C(=O)NC(C(=O)NC2C(=O)N3C2SC(C)(C)C3C(=O)O)c2ccccc2)C1=O` (centres unmarked) gave an inhibition zone of 12.3 mm (microbial growth, well diffusion; PAO1; 200 µM).
For `CC[C@H]1OC(=O)[C@H](C)[C@@H](O[C@H]2C[C@@](C)(OC)[C@@H](O)[C@H](C)O2)[C@H](C)[C@@H](O[C@@H]2O[C@H](C)C[C@H](N(C)C)[C@H]2O)[C@](C)(O)C[C@@H](C)/C(=N\OCOCCOC)[C@H](C)[C@@H](O)[C@]1(C)O`, the inhibition zone was 19 mm (microbial growth, disc diffusion; ATCC9721; 20000 µg/mL, 24 h).
For `COc1c(C)c(OS(=O)(=O)c2ccc3ccccc3c2)c(C)c(OS(=O)(=O)c2ccc3ccccc3c2)c1C(=O)/C=C/c1ccccc1`, the MBC was > 5000 µg/mL (microbial killing, broth dilution; ATCC27853).
With `O=C(Sc1cccccc1=O)c1ccccc1` the MIC80 was > 71.4 µM (microbial growth, broth dilution; ATCC27853).
The IC50 of `C#CCCCCCCCCCCCC(O)CC(O)CO` (centres unmarked) is reported as > 200 µg/mL (microbial growth, broth dilution; ATCC27853).
`COc1c(C)c(OC(=O)c2ccc(C)cc2)c(C)c(O)c1C(=O)/C=C/c1ccccc1` gave an MBC of > 5000 µg/mL (microbial killing, broth dilution; ATCC27853).
The MIC80 of `O=C(Sc1cccccc1=O)c1ccccc1C(F)(F)F` is reported as > 71.4 µM (microbial growth, broth dilution; ATCC27853).
